Laboratory results from ChEMBL document CHEMBL4049419, “Structure-Based Discovery of New Antagonist and Biased Agonist Chemotypes for the Kappa Opioid Receptor” (J Med Chem, 2017).
Activity calls are given as the source filed them. The calls are words filed in the database; no cut-off is given here.

Columns and labels:
[1] = target: T1, Kappa-type opioid receptor (Homo sapiens, UniProt P41145); assay: Displacement of 3H-U69593 from human KOR expressed in HEK293 cells at 50 uM after 90 mins by micro beta scintillation counting analysis; type: cell-based
Summary of the method: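 Primary screen of 3H-U69593 binding at cloned human KOR in HEK293 cells, using a single compound concentration of 50 µM tested in quadruplicate. Percent inhibition of radioligand binding is reported.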

[2] = target: T1, Kappa-type opioid receptor; assay: Displacement of 3H-U69593 from human KOR expressed in HEK293 cells after 90 mins by micro beta scintillation counting analysis; type: cell-based
Summary of the method: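 Competition binding with 3H-U69593 at cloned human KOR expressed in HEK293 cells. Ki was derived from the curves; normalized data from three independent assays were pooled, mean ± SEM.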

[3] = target: T1, Kappa-type opioid receptor; assay: Agonist activity at human KOR expressed in HEK293T cells coexpressing Gi assessed as Gi-mediated inhibition of cAMP production at 10 uM incubated for 15 mins followed by Gs activator isoproterenol addition measured after 15 mins by luciferase reporter gene assay relative to Sal-A; type: functional, cell-based; details: HEK-293T
Summary of the method: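 HEK293T cells co-transfected with human KOR and a split-luciferase GloSensor cAMP biosensor, plated overnight at 15,000 cells/well in DMEM + 1% dialyzed FBS. Loaded 1 h with 20 mM HEPES/1× HBSS pH 7.4 containing 4 mM luciferin. Drug added for 15 min, then isoproterenol (200 nM final, Gs activation via endogenous β2 receptors); luminescence read 15 min later.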

[4] = species: Homo sapiens; assay: Ratio of Ki for KOR M142A mutant (unknown origin) to Ki for human KOR expressed in HEK293 cells; type: cell-based
[5] = species: Homo sapiens; assay: Ratio of Ki for KOR H291A mutant (unknown origin) to Ki for human KOR expressed in HEK293 cells; type: cell-based
[6] = species: Homo sapiens; assay: Ratio of Ki for KOR I294A mutant (unknown origin) to Ki for human KOR expressed in HEK293 cells; type: cell-based
[7] = test system: Kappa-type opioid receptor (Homo sapiens), P41145 [M142A]; assay: Displacement of 3H-U69593 from KOR M142A mutant (unknown origin)
Summary of the method: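 Single-point KOR mutants were retested alongside wild-type receptor in ³H-U69593 competition binding. 12-point concentration-response from 100 µM to 10 nM, run in triplicate; Ki derived.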

[8] = target: T1, Kappa-type opioid receptor; assay: Antagonist activity at KOR (unknown origin) expressed in HTLA cells assessed as inhibition of Sal A-induced beta-arrestin recruitment preincubated for overnight followed by Sal-A addition at 30 mins post compound treatment measured after 20 mins by Bright-Glo luminescence assay; type: cell-based
Summary of the method: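 HTLA cells transfected overnight, plated at 15,000 cells/well in DMEM with 1% dialyzed FBS on poly-L-Lys, rested ≥6 h. Test compounds added, then Sal A 30 nM 30 min later; overnight incubation. BrightGlo reagent 20 min at room temperature in the dark; luminescence read. Normalized data, mean ± SEM from at least 4 measurements.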

[9] = target: T1, Kappa-type opioid receptor; assay: Antagonist activity at human KOR expressed in HEK293T cells coexpressing Gi assessed as Gi-mediated inhibition of cAMP production incubated for 15 mins followed by Gs activator isoproterenol addition measured after 15 mins by luciferase reporter gene assay; type: functional, cell-based; details: HEK-293T
Summary of the method: (§1)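 HEK293T cells co-transfected with human KOR and GloSensor split-luciferase cAMP biosensor, plated 15,000 cells/well overnight. Loaded 1 h with 4 mM luciferin in 20 mM HEPES/HBSS pH 7.4. Compounds preincubated 15 min, Sal A 20 nM added for 15 min, then isoproterenol (200 nM final) to drive Gs; luminescence read 15 min later. Sal A shifts analysed by Schild analysis to give KB.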

[10] = target: T1, Kappa-type opioid receptor; assay: Antagonist activity at human KOR expressed in HEK293T cells coexpressing Gi assessed as inhibition of Sal A-induced Gi-mediated reduction of cAMP production incubated for 15 mins followed by Sal A addition for 15 mins and susequent addition of Gs activator isoproterenol measured after 15 mins by luciferase reporter gene assay; type: functional, cell-based; summary of the method: as §1

T1 sequence (P41145 whole entry): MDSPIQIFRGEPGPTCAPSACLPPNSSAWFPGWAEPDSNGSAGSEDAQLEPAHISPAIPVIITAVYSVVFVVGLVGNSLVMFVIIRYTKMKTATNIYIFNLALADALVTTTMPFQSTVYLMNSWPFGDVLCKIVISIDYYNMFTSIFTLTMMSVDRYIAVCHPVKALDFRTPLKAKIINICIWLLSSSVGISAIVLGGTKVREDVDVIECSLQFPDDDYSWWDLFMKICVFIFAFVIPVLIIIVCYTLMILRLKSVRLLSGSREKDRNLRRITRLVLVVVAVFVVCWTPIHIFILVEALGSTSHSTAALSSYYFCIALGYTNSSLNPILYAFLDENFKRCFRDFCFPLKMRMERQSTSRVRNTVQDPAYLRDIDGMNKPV
Kappa-type opioid receptor (Homo sapiens), P41145 [M142A], sequence (P41145 whole entry M142A): as the sequence (P41145 whole entry) above, with M142A counted along it

| Structure (SMILES) | inhibition [1] [%] | Ki ([2]; read-out: Ki) [nM] | further results |
| --- | --- | --- | --- |
| c1ccc(CN2CCC(Nc3nc4ccccc4o3)C2)cc1 (centres undefined) | 77.5 | 2600 | inhibition [3]: 40 to 60% |
| CN(Cc1ccccc1NC(=O)NCc1ccoc1)C1CCCCC1 | 76.5 | 2300 |  |
| COc1ccc(CNCC(O)c2cccc(O)c2)cc1Br (centres undefined) | 98.2 | 230 | Ratio Ki [4]: 10; Ratio Ki [5]: > 10; Ratio Ki [6]: > 10 |
| NC1CCc2cc(O)ccc2C1 (centres undefined) | 48.6 | 8300 |  |
| O=C(NC[C@@H](c1ccco1)N1CCCC1)c1cc2ccccc2o1 | 64 | 950 | Ki ([2]; read-out: pKi (converted)): 912 nM |
| Cc1cccc(C(O)CNC(C)Cn2cc(Br)cn2)c1 (centres undefined) | 49.8 | 6400 |  |
| COC(=O)[C@@H]1C[C@H](OC(C)=O)C(=O)[C@H]2[C@@]1(C)CC[C@H]1C(=O)O[C@H](c3ccoc3)C[C@]21C |  |  | Ratio Ki [4]: 10 |
| Oc1ccc(CCC2CCCCN2Cc2ccc(Cl)o2)cc1 (centres undefined) | 95.3 | 500 |  |
| Cc1ccc(-c2ccccc2CN2CC3CNCC3C2)o1 (centres undefined) | 60.7 | 3000 |  |
| COc1ccc2oc(C(=O)NCC(c3ccco3)N3CCCC3)c(C)c2c1 (centres undefined) | 74 | 720 |  |
| CSc1ccc(CN(CCO)Cc2ccc(-c3ccn[nH]3)s2)cc1 | 53 | 3000 |  |
| NC(=O)c1cc(S(=O)(=O)NC2CCN(Cc3ccccc3)CC2)cs1 | 47.3 | 9800 |  |
| Cc1cc2oc(C(=O)NCC(c3ccco3)N3CCCC3)c(C)c2cc1C (centres undefined) | 77.5 | 1100 |  |
| Cc1ccc(C(CNC(=O)c2oc3ccc(F)cc3c2C)N2CCCC2)o1 (centres undefined) | 75.8 | 660 | inhibition [7]: Active; Ki ([2]; read-out: pKi (converted)): 646 nM; inhibition [3]: 40 to 60% |
| Cc1cc(S(=O)(=O)NCC(=O)NC2CCC2NC(C)C)ccc1F (centres undefined) | 49.1 | 6200 |  |
| CCN(Cc1csc(C)n1)C(C)c1cccc(O)c1 (centres undefined) | 74 | 630 | Ki ([2]; read-out: pKi (converted)): 562 nM; Ratio Ki [5]: > 10; Ratio Ki [6]: > 10 |
| Cc1nc(O)cc(C2CCN(Cc3ccc(C4CCCC4)s3)CC2)n1 | 73.7 | 8100 |  |
| Oc1cccc(C(O)CNCc2c(Cl)cccc2Cl)c1 (centres undefined) | 80.1 | 2600 |  |
| Oc1cccc(C(O)CNCc2ccc(Cl)cc2Cl)c1 (centres undefined) | 97.9 | 90 | Ratio Ki [4]: 10; Ki ([2]; read-out: pKi (converted)): 83.2 nM; Ratio Ki [5]: > 10; Ratio Ki [6]: > 10; IC50 [8]: 1100 nM; Ki [8]: 230 nM; inhibition [8]: Dose-dependent effect; Kb [9]: 170 nM; inhibition ([10]; HEK-293T): Dose-dependent effect; Kb ([10]; read-out: pA2 (converted)): 166 nM |
| Oc1cccc(CNCc2cc3ccccc3[nH]2)c1 | 82.4 | 710 | Ki ([2]; read-out: pKi (converted)): 676 nM |
| Cc1c(C(=O)NCC(c2ccco2)N2CCCC2)oc2ccc(Cl)cc12 (centres undefined) | 86.5 | 520 | inhibition [7]: Active; inhibition [3]: 40 to 60% |
| CC(CCc1ccc(O)cc1)NCCc1ccccc1 (centres undefined) | 70.2 | 6600 |  |
| Cc1ncsc1CN1CCCCC1CCc1cccc(O)c1 (centres undefined) | 96.9 | 350 |  |
| Cc1ccc(C(CNC(=O)c2oc3ccccc3c2C)N2CCCC2)o1 (centres undefined) | 69.1 | 380 | inhibition [7]: Active; Ki ([2]; read-out: pKi (converted)): 363 nM; inhibition [3]: 40 to 60% |
